Data: the RNAGym collection of RNA variant scans (doi:10.1038/s41586-018-0170-7)

B1: tRNA (parent)
chain: GUUCCGUUGGCGUAAUGGUAACGCGUCUCCCUCCUAAGGAGAAGACUGCGGGUUCGAGUCCCGUACGGAACG

Variants of: B1
Assay: yeast fitness, log relative to wild type (ln ratio); higher = fitter; tRNA-Arg(CCU), competitive growth, 37 C, 1 M NaCl
Procedure, shortened: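 Genotype fitness is expressed as the natural log of its generations over those of the wild type. Each pool of the tRNA-Arg(CCU) variant library, carried on a HIS3 centromeric plasmid in BY4742 lacking the chromosomal gene, came from one of two independent transformations and grew 4 generations in SC-HIS at 30 °C before ~6.5 generations (~26.5 h) in SC-HIS 1M NaCl at 37 °C. Generation numbers used OD-scaled log2 output/input frequencies from 125 bp paired-end Illumina sequencing, combined across replicates by inverse-variance weighting.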

| Variant | yeast fitness (ln) |
| --- | --- |
| ACUCCAUUGGCGUAAUGGUAACGCGUUUCCCUCCUAAGGAGAAGAUUGCGGGUUCGAGUCCCGUACGGAUUG | -0.0799 |
| GGUCCGUUGGCGUAAUGGUAACGCGUUUCCCUCCUAAGGAGACGAUUGCGGGUUCGAGUCCCGUACGGAACG | -0.0622 |
| AGUCCUUUGGCGUAAUGGUAACGCGUUUCCCUCCUAAGGAGAAGACUGCGGGUUCGAGUCCCGUACGGAUCG | -0.265 |
| AGUCCAUUGGCGUAAUGGUAACGCGUCUCCCUCCUAAGGAGACGACUGCGGGUUCGAGUCCCGUACGGAGCG | -0.304 |
| GGUCCUUUGGCGUAAUGGUAACGCGUUUCCCUCCUAAGGAGAAGACUGCGGGUUCGAGUCCCGUAAGGGUUG | -0.369 |
| ACUCCAUUGGCGUAAUGGUAACGCGUCUCCCUCCUAAGGAGAAGAUUGCGGGUUCGAGUCCCGUAAGGGGUG | -0.172 |
| GGUCCAUUGGCGUAAUGGUAACGCGUUUCCCUCCUAAGGAGACGACUGCGGGUUCGAGUCCCGUAUGGGUCG | -0.326 |
| GGUCCGUUGGCGUAAUGGUAACGCGUUUCCCUCCUAAGGAGACGAUUGCGGGUUCGAGUCCCGUAUGGGAUG | -0.394 |
| AGUCCAUUGGCGUAAUGGUAACGCGUCUCCCUCCUAAGGAGAAGAUUGCGGGUUCGAGUCCCGUACGGGUUG | -0.259 |
| AUUCCAUUGGCGUAAUGGUAACGCGUUUCCCUCCUAAGGAGAAGACUGCGGGUUCGAGUCCCGUAUGGAACG | -0.283 |
| AUUCCGUUGGCGUAAUGGUAACGCGUCUCCCUCCUAAGGAGAAGAUUGCGGGUUCGAGUCCCGUAUGGAGCG | -0.104 |
| AGUCCUUUGGCGUAAUGGUAACGCGUUUCCCUCCUAAGGAGACGACUGCGGGUUCGAGUCCCGUAAGGAUCG | -0.212 |
| AGUCCGUUGGCGUAAUGGUAACGCGUCUCCCUCCUAAGGAGAAGACUGCGGGUUCGAGUCCCGUACGGAUUG | 0.00659 |
| GGUCCAUUGGCGUAAUGGUAACGCGUCUCCCUCCUAAGGAGAAGAUUGCGGGUUCGAGUCCCGUAUGGAAUG | -0.082 |
| ACUCCAUUGGCGUAAUGGUAACGCGUUUCCCUCCUAAGGAGAAGAUUGCGGGUUCGAGUCCCGUACGGAAUG | -0.157 |
| GCUCCUUUGGCGUAAUGGUAACGCGUCUCCCUCCUAAGGAGACGACUGCGGGUUCGAGUCCCGUAAGGGUCG | -0.338 |
| GCUCCUUUGGCGUAAUGGUAACGCGUCUCCCUCCUAAGGAGACGACUGCGGGUUCGAGUCCCGUAAGGGGCG | -0.029 |
| GCUCCGUUGGCGUAAUGGUAACGCGUCUCCCUCCUAAGGAGAAGAUUGCGGGUUCGAGUCCCGUAUGGAAUG | -0.0488 |
| GCUCCUUUGGCGUAAUGGUAACGCGUCUCCCUCCUAAGGAGAAGACUGCGGGUUCGAGUCCCGUAUGGAGUG | -0.0593 |

| Variant | yeast fitness (ln) |
| --- | --- |
| AGUCCAUUGGCGUAAUGGUAACGCGUUUCCCUCCUAAGGAGACGAUUGCGGGUUCGAGUCCCGUACGGAAUG | -0.42 |
| GUUCCUUUGGCGUAAUGGUAACGCGUCUCCCUCCUAAGGAGACGAUUGCGGGUUCGAGUCCCGUAAGGGGCG | -0.147 |
| AUUCCGUUGGCGUAAUGGUAACGCGUUUCCCUCCUAAGGAGACGACUGCGGGUUCGAGUCCCGUACGGGAUG | -0.318 |
| AGUCCUUUGGCGUAAUGGUAACGCGUUUCCCUCCUAAGGAGAAGACUGCGGGUUCGAGUCCCGUAAGGGGUG | -0.408 |
| GGUCCGUUGGCGUAAUGGUAACGCGUUUCCCUCCUAAGGAGACGACUGCGGGUUCGAGUCCCGUACGGGUUG | -0.364 |
| GGUCCGUUGGCGUAAUGGUAACGCGUCUCCCUCCUAAGGAGAAGAUUGCGGGUUCGAGUCCCGUACGGGGCG | -0.131 |
| GGUCCGUUGGCGUAAUGGUAACGCGUCUCCCUCCUAAGGAGAAGACUGCGGGUUCGAGUCCCGUAAGGGAUG | -0.145 |
| ACUCCAUUGGCGUAAUGGUAACGCGUUUCCCUCCUAAGGAGAAGACUGCGGGUUCGAGUCCCGUAUGGGGUG | -0.0671 |
| GCUCCUUUGGCGUAAUGGUAACGCGUCUCCCUCCUAAGGAGAAGACUGCGGGUUCGAGUCCCGUACGGAUUG | -0.102 |
| AGUCCGUUGGCGUAAUGGUAACGCGUCUCCCUCCUAAGGAGAAGACUGCGGGUUCGAGUCCCGUAUGGGUCG | -0.197 |
| AUUCCUUUGGCGUAAUGGUAACGCGUCUCCCUCCUAAGGAGAAGAUUGCGGGUUCGAGUCCCGUAAGGAGUG | -0.0299 |
| AUUCCUUUGGCGUAAUGGUAACGCGUUUCCCUCCUAAGGAGAAGACUGCGGGUUCGAGUCCCGUAUGGAGCG | -0.391 |
| GCUCCGUUGGCGUAAUGGUAACGCGUUUCCCUCCUAAGGAGAAGAUUGCGGGUUCGAGUCCCGUACGGGUUG | -0.216 |
| GUUCCGUUGGCGUAAUGGUAACGCGUUUCCCUCCUAAGGAGACGACUGCGGGUUCGAGUCCCGUACGGGGCG | -0.235 |
| GGUCCAUUGGCGUAAUGGUAACGCGUCUCCCUCCUAAGGAGACGAUUGCGGGUUCGAGUCCCGUACGGGUCG | -0.123 |
| AUUCCGUUGGCGUAAUGGUAACGCGUUUCCCUCCUAAGGAGACGACUGCGGGUUCGAGUCCCGUACGGGACG | -0.138 |
| AUUCCAUUGGCGUAAUGGUAACGCGUCUCCCUCCUAAGGAGAAGACUGCGGGUUCGAGUCCCGUACGGGUCG | -0.166 |
| AGUCCGUUGGCGUAAUGGUAACGCGUUUCCCUCCUAAGGAGACGAUUGCGGGUUCGAGUCCCGUACGGAUCG | -0.229 |
| GGUCCAUUGGCGUAAUGGUAACGCGUUUCCCUCCUAAGGAGAAGAUUGCGGGUUCGAGUCCCGUAUGGAUUG | -0.158 |
